sPLA2-III inh: Blocks human group III sPLA2 activity; Q9NZ20; QFRET BODIPY PC-A2 liposome hydrolysis, fluorescence; inhibition, % at 12.2 µM; 370,000 compounds, 0.56% hits; AID 743126;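 active = inhibition above mean plus 3 SD of compounds lying within the high and low control bounds, cut at about 19% in these data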
Target sequence (Q9NZ20 whole entry, looked up): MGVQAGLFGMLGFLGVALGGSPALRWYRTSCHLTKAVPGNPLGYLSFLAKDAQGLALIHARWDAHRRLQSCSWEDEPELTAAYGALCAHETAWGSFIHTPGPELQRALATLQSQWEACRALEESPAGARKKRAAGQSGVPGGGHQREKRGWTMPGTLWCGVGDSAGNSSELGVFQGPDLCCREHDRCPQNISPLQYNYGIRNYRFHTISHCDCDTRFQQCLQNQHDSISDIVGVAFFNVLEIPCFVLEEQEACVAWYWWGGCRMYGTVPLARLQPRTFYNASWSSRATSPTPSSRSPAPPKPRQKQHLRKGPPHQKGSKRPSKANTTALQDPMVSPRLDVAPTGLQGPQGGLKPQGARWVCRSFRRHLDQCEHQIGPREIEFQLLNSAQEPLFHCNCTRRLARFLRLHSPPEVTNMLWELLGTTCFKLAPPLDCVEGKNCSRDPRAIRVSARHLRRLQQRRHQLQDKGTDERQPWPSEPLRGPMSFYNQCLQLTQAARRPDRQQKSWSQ
Arrestin-AP2 inh: human beta-arrestin and AP2 interaction inhibition; AID 504490; FITC-arrestin peptide / GST-AP2 beads, flow cytometry; AP2 beta2 appendage carries R879A mutation; inhibition, % at 10 µM; 340,000 compounds, 0.31% hits;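 active = inhibition above a set limit, near 3 SD of compounds lacking own fluorescence, cut at about 54% in these data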
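Material – AP2 appendage R879A on GSH beads · Buffer or medium – PBS with 0.05% Tween 20 and 0.1% BSA · Probe or stimulus – fluorescein-tagged arrestin peptide at 50 nM final · Incubation – compound with beads 12 min RT, then probe 1 h RT · Detection – high-throughput flow cytometry of beads, ex 488, em 535 nm · Evaluation – percent response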
proCasp3 act: activates human procaspase-3. AID 463141. activation, % at 8.5 µM. recombinant procaspase-3 D3A, Ac-DEVD-pNA absorbance 405 nm. P42574. 330,000 compounds, 0.11% hits;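 active = activation above the mean of all tested compounds plus 3 SD, cut at about 21% in these data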
Target sequence (P42574 whole entry D9A/D28A/D175A): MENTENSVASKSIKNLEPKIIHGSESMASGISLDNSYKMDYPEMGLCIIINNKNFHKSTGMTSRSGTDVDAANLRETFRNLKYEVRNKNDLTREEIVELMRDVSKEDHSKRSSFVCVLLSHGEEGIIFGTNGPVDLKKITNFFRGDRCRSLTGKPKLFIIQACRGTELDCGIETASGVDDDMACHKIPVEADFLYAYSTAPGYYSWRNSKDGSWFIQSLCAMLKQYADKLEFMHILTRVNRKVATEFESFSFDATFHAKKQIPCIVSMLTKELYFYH
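material = Procaspase-3 D3A mutant | probe or stimulus = Ac-DEVD-pNA | compound = single dose, 8.5 µM nominal compound, 0.8% DMSO | timing = 1 h preincubation, 2 h reaction | measured by = 405 nm absorbance of p-nitroaniline, reads at 0 and 120 min | benchmarks = DMSO-only low control, 5 µM PC-3 D3A high control | repeats = singlicate, each compound tested once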
PLC-beta3 inh: inhibitors of human phospholipase C beta3; Q01970; Purified PLC-beta3, fluorogenic substrate, fluorescence; inhibition, % at 12.2 µM; 370,000 compounds, 0.18% hits; AID 720704; in the data active = inhibition above about 11%
PLC-gamma1 inh: blocks human PLC-gamma1 enzyme activity; P19174; purified PLC-gamma1, fluorogenic substrate, fluorescence; inhibition, % at 12.2 µM; 370,000 compounds, 0.84% hits; AID 720700; in the data active = inhibition above about 9.5%
proCasp7 act: counter-screen for procaspase-3 activators: activators of human procaspase-7; P55210; recombinant procaspase-7, Ac-DEVD-pNA absorbance 405 nm; D23A/D198A/D206A triple mutant, cannot self-cleave; scale: DMSO 0, 5 µM enzyme 100; activation, % at 8.5 µM; 330,000 compounds, 0.093% hits; AID 463210;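 active = percent activation above the screen-wide mean plus 3 SD, cut at about 25% in these data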
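signal = Epi-absorbance of released pNA at 405 nm, two timepoints | assay system = Uncleavable procaspase-7 mutant enzyme | reagent = Ac-DEVD-pNA substrate, 400 µM as added | times = 1 h enzyme–compound preincubation and 2 h substrate reaction, both 25 °C | benchmarks = low DMSO alone, high DMSO plus 5 µM PC-7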
sPLA2 confirm: human GIII-sPLA2 inhibition, confirmation | 2,000 compounds, 34% hits | recombinant hGIII-sPLA2, BODIPY PC-A2 QFRET fluorescence | inhibition, % at 12.2 µM | shares compounds with sPLA2-III inh;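 active = mean inhibition across triplicates above the hit cutoff set in the earlier primary screen, cut at about 19% in these data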
BODIPY interf: 535nm fluorescence interference, HGIII-sPLA2 counter-screen | BODIPY FL product fluorescence interference, QFRET | inhibition, % at 12.2 µM | shares compounds with sPLA2-III inh | 2,000 compounds, 8.5% hits | AID 743282;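 active = average inhibition above the solvent-only control mean plus 3 SD, cut at about 6% in these data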
BODIPY interf DR: 535nm optical interference dose response, HGIII-sPLA2 counter-screen | AID 743455 | 240 tested, under 10 active | shares compounds with sPLA2-III inh | BODIPY FL product fluorescence interference, cell-free | IC50, µM;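 active = IC50 at or below 10 µM; inactive = IC50 above 10 µM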
Of the large screens only hits and unclear results are named; the others gave an inactive call (follow-up assays come after a bar, where shown). Rows were chosen to be rich in hits. Some 1.9% of all compounds tested hit in one or more screens of this group.

C=CCS/C(N)=N\N=C\c1c(O)ccc2ccccc12	sPLA2-III inh 20 | sPLA2 confirm 29 | BODIPY interf inactive | BODIPY interf DR inactive
O=[N+]([O-])c1cnccc1Nc1ccccc1	none
O=C(O)C1(Nc2ccc(Cl)cc2)CCCC1	none (no result: proCasp3 act, proCasp7 act)
CCOC(=O)[C@H]1[C@H]2COc3cc(OC)ccc3[C@@H]2N2C(=O)c3ccc(C)cc3NC(=O)[C@@]12C	sPLA2-III inh 25 | sPLA2 confirm inactive | BODIPY interf inactive
CN(C)c1ccc(/C=N/NC(=S)NCc2ccco2)cc1	sPLA2-III inh 26 | sPLA2 confirm inactive | BODIPY interf inactive
Cc1ccc2c(c1)C(=O)C(=O)N2Cc1ccc(C(F)(F)F)cc1	sPLA2-III inh 30 | sPLA2 confirm 26 | BODIPY interf inactive
O=C(NNC(=S)Nc1ccccc1)c1ccc2ncccc2c1	sPLA2-III inh 24 | sPLA2 confirm 30 | BODIPY interf inactive | BODIPY interf DR inactive
CNC(=S)NNC(=O)Cc1ccc(O)cc1	sPLA2-III inh 25.8 | sPLA2 confirm inactive | BODIPY interf inactive
CC12CN3CC(C)(CN(C1)C3c1ccc3c(c1)OCO3)C2 (stereo not given)	none
CCCCCCNC(=O)C1CSCCS(=O)(=O)N1Cc1ccc(C)cc1 (stereo not given)	none (no result: Arrestin-AP2 inh, proCasp3 act, proCasp7 act)
COc1ccccc1-c1nnc(SC(C(=O)c2c[nH]c3ccccc23)c2ccccc2)n1C (stereo not given)	none
CN(C)c1cccc(C(=O)NNC(=S)NC2CC3CCC2C3)c1 (stereo not given)	sPLA2-III inh 19.6 | sPLA2 confirm 24.9 | BODIPY interf inactive
O=C(NNC(=S)NC1CCCCC1)c1ccccc1Br	sPLA2-III inh 21 | sPLA2 confirm 29 | BODIPY interf inactive | BODIPY interf DR inactive
O=C1C(=O)N(Cc2ccc(-c3ccc(Cl)nc3)cc2)c2ccc(OC(F)(F)F)cc21	sPLA2-III inh 25 (no result: Arrestin-AP2 inh, proCasp3 act, proCasp7 act) | sPLA2 confirm 32 | BODIPY interf inactive | BODIPY interf DR inactive
CN(CCc1ccccc1)C(=O)c1cc2ccccn2n1	none (no result: Arrestin-AP2 inh, proCasp3 act, proCasp7 act)
Cc1onc(-c2ccccc2)c1C(=O)NC(=S)NNC(=O)c1ccncc1	none
NC(=O)C1(Nc2ccc(-c3ccc(Cl)cc3)cc2)CCCC1	sPLA2-III inh 22 (no result: proCasp3 act, proCasp7 act) | sPLA2 confirm inactive | BODIPY interf inactive
CCCCNC(=S)NNC(=O)c1csc(C)c1C	sPLA2-III inh 27 | sPLA2 confirm 29 | BODIPY interf inactive | BODIPY interf DR inactive
NC(=S)N/N=C/c1c(O)c(Br)cc2oc3c(c12)CCCC3	sPLA2-III inh 33 | sPLA2 confirm 31 | BODIPY interf 6.2
O=C(NNC(=S)Nc1ccc(Cl)cc1)c1ccccc1OC(F)F	sPLA2-III inh 24 | sPLA2 confirm 28 | BODIPY interf 8.5
COc1ccc(C(=O)NC(=S)NNC(=O)[C@H]2C[C@@H]2c2ccccc2)cc1OC	sPLA2-III inh 21.4 | sPLA2 confirm 39.5 | BODIPY interf inactive | BODIPY interf DR inactive
O=C(CSCc1ccccc1Cl)N1CCN(c2ccccn2)CC1	none
O=C(COC(=O)/C=C/c1cccc(F)c1)NCc1ccc2c(c1)OCO2	none (no result: Arrestin-AP2 inh, proCasp3 act, proCasp7 act)
O=C(O)CNS(=O)(=O)Cc1ccccc1	sPLA2-III inh 20 | sPLA2 confirm inactive | BODIPY interf inactive
Cc1scc(C(=O)NNC(=S)NC(C)c2ccccc2)c1C (stereo not given)	sPLA2-III inh 30 | sPLA2 confirm inactive | BODIPY interf inactive
O=C(CSc1nccn1Cc1ccco1)Nc1ccc(F)cc1	none
COc1ccccc1N1CCN(C2CCCN(C(=O)CCc3ccccn3)C2)CC1 (stereo not given)	none (no result: proCasp3 act, proCasp7 act)
FC(F)(F)c1cccc(CC2CN(Cc3ccccc3)Cc3ccccc3N2c2cc(Cl)cc(Cl)c2)c1 (stereo not given)	sPLA2-III inh 27 (no result: Arrestin-AP2 inh, proCasp3 act, proCasp7 act) | sPLA2 confirm inactive | BODIPY interf inactive
COc1ccc(NC2CCCN(C(=O)Cn3ccc(C)n3)C2)cc1OC (stereo not given)	none
CCC(C)NC(=O)CSc1ccc(Cl)cc1 (stereo not given)	none
CCCCn1c(/C=N/Nc2nc3ccccc3[nH]2)nc2ccccc21	sPLA2-III inh 35, proCasp3 act 25 | sPLA2 confirm 31 | BODIPY interf inactive
CN(C(=O)CS(=O)(=O)Cc1ccccc1Cl)c1ccccc1	none
COc1cccc(-c2noc(-c3cccnc3)n2)c1	none
COc1ccc(S[C@]2(C(=O)N3CCCC3)CC(=O)N(c3ccc4c(ccn4C)c3)[C@@H]2c2ccc(OC)cc2)cc1	none (no result: Arrestin-AP2 inh, proCasp3 act, proCasp7 act)
CCN(CC)C(=O)/C(=C/c1ccc2c(c1)OCO2)NC(=O)c1ccc(Br)cc1	sPLA2-III inh 20 | sPLA2 confirm inactive | BODIPY interf inactive
CCOc1ccc2c(c1)-c1c(ssc1=S)C(C)(C)N2C(=O)CSC1=NCCS1	sPLA2-III inh 36 | sPLA2 confirm 20 | BODIPY interf inactive
COc1ccc(CNC(=O)C[C@H]2C(=O)N(Cc3ccccc3)C[C@@H]2Cc2ccccc2)cc1	none
N#CC(c1ccc(Cl)cc1)c1nc2ccccc2nc1C(F)(F)F (stereo not given)	none
CCOC(=O)C1=C(COC(=O)CCS(=O)(=O)c2ccc(C)cc2)NC(=O)NC1C (stereo not given)	none (no result: proCasp3 act, proCasp7 act)
CC1(C(=O)NS(=O)(=O)C2CC2)CCN(C(=O)c2c(F)cccc2F)C1 (stereo not given)	sPLA2-III inh 20 (no result: Arrestin-AP2 inh, proCasp3 act, proCasp7 act) | sPLA2 confirm inactive | BODIPY interf inactive
COc1ccc(NS(=O)(=O)c2cn(C)cn2)cc1	none
CCc1cc(C(=O)Cc2cnn(-c3ccccc3)c2)c(O)cc1O	none
c1ccc(N(c2ccccc2)c2nc(-n3ccnc3)nc(-n3ccnc3)n2)cc1	none
Cn1cc(C2(C)CCOc3ccccc32)c2ccccc21 (stereo not given)	none (no result: Arrestin-AP2 inh, proCasp3 act, proCasp7 act)
COc1ccc(/C=N/Nc2nc(Nc3ccccc3)nc(N3CCCC3)n2)cc1[N+](=O)[O-]	none
CC1(C(=O)NS(=O)(=O)c2ccc(F)cc2F)CCN1C(=O)C/C=C/c1ccccc1 (stereo not given)	none (no result: Arrestin-AP2 inh, proCasp3 act, proCasp7 act)
CN(C)c1nc(-c2ccccc2)cc(C(F)(F)F)c1C#N	none

High-throughput results: PubChem, several laboratories
